System: MS2 coat protein
Test: apparent Kd, MS2 coat protein; higher = weaker binding; RNA-MaP array; FMN 200 µM where present
How it was run: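 Designs were transcribed by stalled E. coli RNA polymerase on Illumina sequencing-chip clusters. They were titrated with SNAP-549-labelled MS2 coat protein from 0.7 or 1.5 nM, doubling to 3 µM, without and then with constant ligand. Buffer: 100 mM Tris-HCl pH 7.5, 80 mM KCl, 4 mM MgCl2, BSA, DTT, yeast tRNA, Tween-20. Green signal was normalised to red-channel RNA signal and control-cluster median Fmax. Apparent Kd is the median of filtered per-cluster binding-curve fits.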

[1] = designed as: OFF switch for flavin mononucleotide, no ligand
[2] = ligand present: flavin mononucleotide, designed as: OFF switch for flavin mononucleotide
[3] = designed as: ON switch for flavin mononucleotide, no ligand
[4] = ligand present: flavin mononucleotide, designed as: ON switch for flavin mononucleotide

Sequence | apparent Kd [1] [nM] | apparent Kd [2] [nM] | apparent Kd [3] [nM] | apparent Kd [4] [nM]
CCACCUCCUGAGGAUAUUGCAUCACCCGACUGAUAAGAAGGCAGAACAUGAGGAUCACCCAUGUGGGUACUCAC | 84 | 87.1 | – | –
GCCAUCGCAUGAGGAUAUGCUCGGGUUUCCCGAGCAGAAGGCAUGUAAUAAGACAUGAGGAUCACCCAUGUAGUUAAGAUGGCA | – | – | 7.48 | 5.3
GUAUGAGCGAUAGGAUAUACUGAGAUUGAAUGGGUAGAAGGAUCACUUGUGUGGAAGACAUGAGGAUCACCCAUGUCACGGGCC | – | – | 52.3 | 157
UUGAUUUUGUAAGGAUAUACUCUGUGAUGAAGAGUAGAAGGUACUUACAUGAGGAUCACCCAUGUUUAACGAGAUACUAAUCGU | – | – | 62.8 | 31.3
UGGGUAAAUGUAGGAUAUCUAUAUUAAUAAUAUGGAGAAGGACAUGAGGAUCACCCAUGUACAGGGAAUUACCCAUUUCCUCUC | 275 | 556 | – | –
AUAUCUUGUCGAGGAUAUGUUGUAUUGAUCUGAAAACAUGAGGAUCACCCAUGUAUACGGUGGGAACAGAAGGUGGAUGUAGAA | 318 | 356 | – | –
AAAACUGAAGGAUAUGCCAGGGUGAGAGCUGGUGACGUUUAACAUGAGGAUCACCCAUGUAGAAGGUCAAAACA | 15.3 | 17 | – | –
UAUAUUAUUAUAGGAUAUGGAUAUGAUGCAUAUCCAGAAGGGUGAUUAUAAUAUAAUCUAUACAUGAGGAUCACCCAUGUUUAU | – | – | 216 | 78.5
UAGGACUACGUAGGAUAUUAAAUCAUGUACUACAUGAGGAUCACCCAUGUUAAUUUAUCAUCAGCUGAGAAGGACGUGGUAAAU | – | – | 104 | 61.7
GCGUUGAACGAGAAGGCCAAUACAUGAGGAUCACCCAUGUUAAGAUGUUUUGGAGGAUAUCGUACGCAUUCAAUAUUGCAACGC | 7.63 | 9.47 | – | –
CUGGGUAAAAUGGGAGGUAGCUGGCAGGAUAUGACAUGAGGAUCACCCAUGUGGAGAUCUUGGGAUCAGAAGGGCCUGUGACCU | 205 | 119 | – | –
CUUUUAUAAUAGAAGGUAGACUUUAAGUGGAUCACCCAUGUGUUGGUACUAAGGAUAUGUAGUAACAUGAGGAUCACCCAUGUU | – | – | 20.5 | 16.9
GGUCGUCACAUAUACAUGAGGAUCACCCAUGUGAAAACACAUGAGGAUAUGGAUCCUAAUUGGAUCCAGAAGGCAUGGACGACC | – | – | 42.1 | 7.63
CGACACAUGAGGGUCUCCCAUGACAUGAGGAUCACCCAUGUGCAGGAUAUACGUGUGAUGGUAUAGUAGAAGGGCACUCUAUGU | 41.6 | 58 | – | –
AUGACUCGUGUUAGGAUAUCUUCGGCGUGGCUGAUGGAGAAGGGACAUGAGGAUCACCCAUGUAUCCUGGUCGG | 71.3 | 123 | – | –
AACAGUAUAGGAUAUACAUGAGGAUCACCCAUGUGAGAAUUACGUGGCGUACCACGAAGUAGAAGGAUACUGGA | 38.6 | 168 | – | –
GACUGCAGAGGAUAUACAUGAGGAUCACCCAUGUGAGAUGCCUGACAGGUGUUGCUGAGUAGAAGGCUGCACUG | 14.1 | 21 | – | –
UGUCGGAGCAGAGGAUAUUACAUGAGGAUCACCCAUGUAUGAACCAAUAGCUGGAAACACCAAUGUAAGAAGGCUGCUCCGACA | 19.8 | 146 | – | –
GCCAGAGCAGGAUAUUCAAUAAUCCACAUGAGGAUCACCCAUGUCUAGCGAAAGCUAGAGGGAGAAGGGCUCUGGC | 79.3 | 33.7 | – | –
AACCUAAAACAGAAGGCCAGCUACAUGAGGAUCACCCAUGUCGAAUCAUGGAGGAUAUGUUGUUAUUUACUCGCAGAUGAGUGC | – | – | 28.1 | 5.51
UAAAAGUCAGGAUAUGCGAAGGCGUCUGAUAGACGAGGCUAGCAGAAGGGACAUGAGGAUCACCCAUGUGAAAU | 51.8 | 138 | – | –
ACAUGAGGAUCACCCAUGUUUUUUGGGUACUCUUGAUACAGCAAGGAUAUGCAUUAUUUAUGUACGCAGAAGGUGCAUUACGUC | 920 | 853 | – | –
UUGGACGUAGUAGGAUAUGUAGGAUAUUCCUACAUGAGGAUCACCCAUGUUGACAUGGAAGAAGGACAGAAGGACGAUGUCCAU | – | – | 405 | 5.06
ACAUGAGGAUCACCCAUGUAUACAUAGGAUAUUGAGGAUCAGGGAUGUUUUACAGGAUAUGUCUACAAGAAGGAUGCAAGUACA | – | – | 32.7 | 29.1
GUAUAGAUUACAUGAGGAUCACCCAUGUCAGAACGGGUAAUCAGAAGGUAUUAUUAGAGAAAGGGUAAGGAUAUGAUUUUAUAU | – | – | 598 | 389
AAACCGUGUGGAGGAUAUGCAGUUGAGGUGAGGUGGCAACUCUAUACGACAGCAGAAGGCCACAUGAGGAUCACCCAUGUAGGU | 251 | 73.6 | – | –
UGUAUACAUGAGGAUCACCCAUGUAAGGAUAUGCUUUAUUAUUAUUAUUAUUAUUGUUGCAGAAGGUACAUUGU | 28.9 | 32.1 | – | –
UGAAAUCAUGUAGGAUAUGCAUGGCGAAGCUACGCAGAAGGACAUGAGGAUCACCCAUGUUCUGGCUACCGAGUUCGGUGGCAA | 22.1 | 105 | – | –

Sequence | apparent Kd [1] [nM] | apparent Kd [2] [nM] | apparent Kd [3] [nM] | apparent Kd [4] [nM]
AUACUGAGCGUAAGUUACCUGAACAUGAGGAUCACCCAUGUGGAGGAUAUUGACCUAGCAAAGCUCGAGAAGGCCACUGGGAUG | 24.8 | 19.1 | – | –
AGGUAAGACUUAAUUGUGCUGGUGAGAAGGCAAAUGGUUGUGAUUAACAUGAGGAUCACCCAUGUUGAGGAUAUCAUCGGUAUC | – | 62.9 | – | –
AUAAAACAUGAGGAUCACCCAUGUAGAAAUAUGGGAGGAUAUACAAAGACGAAAGUCAAAGUAGAAGGCCUAAAAG | – | – | 127 | 33.5
AAAAAACAUGAGGAUCACCCAUGUCUUUUGACAUGAGGAUAUGUACAGACUUCGGUCUGUACAGAAGGCAUGUAAA | – | – | 511 | 34.7
CGAUAUUAUGCAGGAUAUCUCCCUUGAAUGCGGAGAGAAGGGCAUAGGGAGACAUACGCCUUAUUACAUGAGGAUCACCCAUGU | 9.4 | 8.29 | – | –
CUGUGACGGUGCGCAAGUGGACGUAGAAGGGUCACAUGAGGAUCACCCAUGUGGGCCUGCUAGUGACAGGAUAUACGUUCGUGC | – | 65.2 | – | –
CUACAUGAGGAUCACCCAUGUGCACACCGGAUCGGUAUGCGCAGAAGGGCCAUGGAGAAAGCCAGGCAGGAUAUGCAAAGGGCU | – | – | 258 | 176
AAACACGGACAUGAGGAUCACCCAUGUGGCGAAAGCCUUGGGAGAAGGUAUUAUGCAAAGCAUUAUAAGGAUAUUCAUACCGUG | – | – | 821 | 187
GGAUGACAAAGUCAUCCUAUUCGAACAUGAGGAUCACCCAUGUAGGAUAUGCUACUCAAAGAGUAGCAGAAGGACAUGUGCUUU | 37.6 | 165 | – | –
AAUUCGUUCUAGAAGGUGCAUUUGUUAAACAUGCAAGGAUAUAGACAUGAGGAUCACCCAUGUCUAUGAGACAUCGGCCUCCUG | 6.72 | 11.7 | – | –
ACAUGCAUAGCGAUAUGAUCGAGAGAUCAUGUCGCUAAAUUUAGAAGGACAUGAGGAUCACCCAUGUAGGAUAUGGGAGCAUGG | – | – | 42.8 | 10.3
CAUGACGAAGGAUAUACAUGAGGAUCACCCAUGUGGUCAUGGAAUUACGUGUUCUCGCGUAGAAGGUUGUAGAG | 11.3 | 12.8 | – | –
UUAAAUCAUGUAGGAUAUGCAUGGCGAAGCUACGCAGAAGGACAUGAGGAUCACCCAUGUUAUAGCUUCCAAGUUAGGAGGCAA | 85.7 | 191 | – | –
GUCCUCUCUGAGGAUAUUAUCUGGUCCGAUUGAUAAGAAGGCAGUACAUGAGGAUCACCCAUGUGGGUCGUCUG | 53.5 | 77.7 | – | –
UCCACUGCUGAGAAGGGAUACGUCUGGGUCGCAUCAGGAUAUCGAUACAGUGCAGCAUGAGGACAUGAGGAUCACCCAUGUGUG | – | – | 102 | 49.6
UCAAUUCUGACAUCCUUAUUACAUGAGGAUCACCCAUGUUGUGAGGAUAUCCCAACCCACGGUCAGGAGAAGGCACAUAGAGGG | 5.5 | 5.9 | – | –
AAAACAUGAGGAUCACCCAUGUAAAGAUCGGUCGAUCAAGGUGAGGAUAUACAAAACUUGAUGGAGUAGAAGGCACUGGGUUGA | – | – | 384 | 201
GCGGUCAACGUAGGAUAUCUUCAGCCACAGCACAUUGCUGUACAUGAGGAUCACCCAUGUCCUGGAGAGAAGGACGGACGGCAG | – | – | 179 | 35.3
UGUCAUAAACAGAAGGGUAGUUGGGUUAUACAUGAGGAUCACCCAUGUAUUACAGGAUAUGUGUAAAGUUAUUAUUAAAGUAAA | 12.6 | 13.8 | – | –
UUCUUGGCAGGAUAUGCUUUUUUAGACAUGAGGAUCACCCAUGUGAUGAUUAUUGGUUUUGCAGAAGGGCCUUAAU | 53.6 | 87.5 | – | –
AAAAUGUCAGGAUAUGCGAAGGCAUCUGACAGAUGAGGAUUGCAGAAGGGACAUGAGGAUCACCCAUGUAAAAA | 40.3 | 47.5 | – | –
AAAAAGUCAGGAUAUGUAGCAAAAGGUGAUCAAAAAAAGCUACAGAAGGGACAUGAGGAUCACCCAUGUAAAAA | 262 | 336 | – | –
GGCGAACAUGAGGAUCACCCAUGUCAGGAUAUCUCUCGCGUUGAAUUGAGGGUGUGUGAGAGAAGGGAUAUGUA | 49.7 | 49.9 | – | –
AUUCCCAACCAGAAGGACAUGAGGAUCACCCAUGUAGGAUAUGGGUGGGUGACCCGAACUUGGACGACAUCACAAUUCUCACAC | – | – | 55.6 | 9.49
GGUGUCAUCGAGAAGGCCUCAACAUGAGGAUCACCCAUGUUGUAAUAUGGGAGGAUAUCGAUGAUACAGCUACGUUUCGUAGCG | – | – | 19.9 | 6.57
CUCUUGUGAGGAUAUCAGUAGUAAAAAAAUAAAAUUACUACUGAGAAGGCACAUGAGGAUCACCCAUGUACCUU | 22.9 | 22.7 | – | –
UCCACUGCUGAGAAGGGAUACGUGUGGUUCGAAUCAGGAUAUCGAUACAGUGCAGCAUGAGGACAUGAGGAUCACCCAUGUAUU | – | – | 19.1 | 14.2
